The values below come from ChEMBL document CHEMBL4011638, “Semisynthetic Flavone-Derived Antimicrobials with Therapeutic Potential against Methicillin-Resistant Staphylococcus aureus (MRSA)” (J Med Chem, 2017).

Active and inactive are the calls of the source. The calls are words filed in the database; no cut-off is given here.

The subject of assay [1] is Staphylococcus aureus. Kind of assay: Ratio of MIC for Staphylococcus aureus ATCC 29213 after […] passages to MIC for Staphylococcus aureus ATCC 29213. The class given is functional. Put shortly: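 Serial passage. Initial MIC was determined against S. aureus ATCC29213 by broth microdilution. Bacteria from duplicate tubes at 0.5× MIC were diluted to ~5 × 10^5 CFU/mL for the next MIC round. Each round was incubated at 35 °C for 24 h and the fold increase in MIC recorded. Gatifloxacin and norfloxacin served as comparators. Repeated for 17 passages, biological replicates.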

The subject of assay [2] is Staphylococcus aureus. Kind of assay: Antibacterial activity against Staphylococcus aureus ATCC 29213 infected in C57BL6 mouse keratitis model assessed as log reduction in bacterial burden at 0.5 % administered 4 times daily at 2 hrs interval for 1 day. The class given is functional. In a few lines: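 C57BL6 mice, 6–8 weeks, 20–30 g, four per group, anesthetized with ketamine/xylazine. Right cornea scratched (three 1 mm cuts), 10 μL of 6×10^8 CFU/mL S. aureus ATCC 29213 in PBS applied topically. From day 1, 0.5% drug in PBS (12 mM, pH 7.2) given 4 times at 2 h intervals. Corneas homogenized in 0.9% NaCl/0.25% BSA, diluted, plated in duplicate on TSA, 48 h at 35 °C.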

Turning to `COc1c(N2CCNC(C)C2)c(F)cc2c(=O)c(C(=O)O)cn(C3CC3)c12` (stereo not drawn) [GATIFLOXACIN], in the assay with Staphylococcus aureus [1], the Ratio was 64.
With `C[C@H]1COc2c(N3CCN(C)CC3)c(F)cc3c(=O)c(C(=O)O)cn1c23`, the result in the assay with Staphylococcus aureus [2] was Active.
Take `CCn1cc(C(=O)O)c(=O)c2cc(F)c(N3CCNCC3)cc21` [NORFLOXACIN]: the Ratio in the assay with Staphylococcus aureus [1] was 128.
